Test results as given in ChEMBL document CHEMBL1157095, “Antimalarial versus cytotoxic properties of dual drugs derived from 4-aminoquinolines and Mannich bases: interaction with DNA” (J Med Chem, 2010).
The source made the active and inactive calls. No cut-off for these calls is given here.

Assays:
Plasmodium falciparum [1] = test: Antiplasmodial activity against chloroquine-susceptible Plasmodium falciparum 3D7 infected in human erythrocytes assessed as inhibition of [3H]hypoxanthine uptake after 48 hrs; assay type: functional, organism-based
In short: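 Culture in RPMI 1640 with 10% human serum, 25 mM HEPES, 25 mM NaHCO3, A-positive blood, 10% O2/5% CO2/85% N2, 37 C. Isotopic microtest: 0.5% parasitemia, 1.5% hematocrit, 1 μCi tritiated hypoxanthine at time zero, 48 h; freeze-thaw lysis, filter harvest, scintillation count. IC50 = 50% uptake versus drug-free control, nonlinear regression of log dose-response curves.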

Plasmodium falciparum [2] = test: Antiplasmodial activity against chloroquine-susceptible Plasmodium falciparum D6 infected in human erythrocytes assessed as inhibition of [3H]hypoxanthine uptake after 48 hrs; assay type: functional, organism-based
In short: (§1)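 Strains were cultured in A-positive human blood in RPMI 1640 with 10% human serum, 25 mM HEPES and 25 mM NaHCO3, under 10% O2/5% CO2/85% N2 at 37 °C. Microtests used 0.5% parasitemia and 1.5% hematocrit. Tritiated hypoxanthine (1 μCi/well) was added at time zero, then 48 h incubation, freeze-thaw, harvest and scintillation counting. IC50 was taken by nonlinear regression against drug-free controls.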

Plasmodium falciparum [3] = test: Antiplasmodial activity against chloroquine-susceptible Plasmodium falciparum 8425 infected in human erythrocytes assessed as inhibition of [3H]hypoxanthine uptake after 48 hrs; assay type: functional, organism-based; in short: as §1
Plasmodium falciparum [4] = test: Antiplasmodial activity against chloroquine-susceptible Plasmodium falciparum Voll infected in human erythrocytes assessed as inhibition of [3H]hypoxanthine uptake after 48 hrs; assay type: functional, organism-based; in short: as §1
Plasmodium falciparum [5] = test: Antiplasmodial activity against chloroquine-susceptible Plasmodium falciparum L1 infected in human erythrocytes assessed as inhibition of [3H]hypoxanthine uptake after 48 hrs; assay type: functional, organism-based; in short: as §1
Plasmodium falciparum [6] = test: Antiplasmodial activity against chloroquine-susceptible Plasmodium falciparum PA infected in human erythrocytes assessed as inhibition of [3H]hypoxanthine uptake after 48 hrs; assay type: functional, organism-based; in short: as §1
Plasmodium falciparum [7] = test: Antiplasmodial activity against chloroquine-susceptible Plasmodium falciparum Bres infected in human erythrocytes assessed as inhibition of [3H]hypoxanthine uptake after 48 hrs; assay type: functional, organism-based; in short: as §1
Plasmodium falciparum [8] = test: Antiplasmodial activity against chloroquine-susceptible Plasmodium falciparum FCR3 infected in human erythrocytes assessed as inhibition of [3H]hypoxanthine uptake after 48 hrs; assay type: functional, organism-based; in short: as §1
Plasmodium falciparum [9] = test: Antiplasmodial activity against chloroquine-susceptible Plasmodium falciparum W2 infected in human erythrocytes assessed as inhibition of [3H]hypoxanthine uptake after 48 hrs; assay type: functional, organism-based; in short: as §1
Plasmodium falciparum [10] = test: Antiplasmodial activity against chloroquine-susceptible Plasmodium falciparum K2 infected in human erythrocytes assessed as inhibition of [3H]hypoxanthine uptake after 48 hrs; assay type: functional, organism-based; in short: as §1
Plasmodium falciparum [11] = test: Antiplasmodial activity against chloroquine-susceptible Plasmodium falciparum K14 infected in human erythrocytes assessed as inhibition of [3H]hypoxanthine uptake after 48 hrs; assay type: functional, organism-based; in short: as §1
Plasmodium falciparum [12] = test: Antiplasmodial activity against chloroquine-susceptible Plasmodium falciparum FCM29 infected in human erythrocytes assessed as inhibition of [3H]hypoxanthine uptake after 48 hrs; assay type: functional, organism-based; in short: as §1
Plasmodium falciparum [13] = test: Antiplasmodial activity against chloroquine-susceptible Plasmodium falciparum NF54 infected in human erythrocytes assessed as inhibition of [3H]hypoxanthine uptake after 48 hrs; assay type: functional, organism-based
In short: (§2)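 Asynchronous ring-stage cultures in human A Rh+ erythrocytes (RPMI 1640, HEPES, NaHCO3, hypoxanthine, 0.5% Albumax II, 5% CO2, 37 C), 1% parasitemia; top final drug concentration 30 μM. After 24 h, [3H]-hypoxanthine (0.2 μCi/well) added, further 48 h incubation; plates freeze-thawed, harvested, uptake counted; IC50 calculated.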

Plasmodium falciparum [14] = test: Antiplasmodial activity against chloroquine, pyrimethamine, cycloguanil-resistant Plasmodium falciparum K1 infected in human erythrocytes assessed as inhibition of [3H]hypoxanthine uptake after 48 hrs; assay type: functional, organism-based; in short: as §2
Plasmodium falciparum [15] = test: Antiplasmodial activity against chloroquine-resistant Plasmodium falciparum Dd2 infected in human erythrocytes assessed as inhibition of [3H]hypoxanthine uptake after 48 hrs; assay type: functional, organism-based
In short: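 Ring-stage infected erythrocytes (0.5% parasitemia, 2.5% hematocrit) exposed to compounds 48 h, then radioactive hypoxanthine 24 h; radioactivity in precipitable material taken as proliferation index for IC50.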

MRC5 = test: Cytotoxicity against human MRC5 after 3 days; assay type: cell-based; conditions: MRC5, 72 h
In short: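 MRC-5SV2 cells were grown in Earle's MEM with 5% FCSi and plated at about 10^4 cells/well. After 3 days of incubation, viability was read fluorimetrically with resazurin (ex 550/em 590 nm). Growth reduction was expressed relative to untreated control wells, and CC50 was derived.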

Mus musculus [16] = test: Toxicity in ip dosed Swiss mouse assessed as mortality at 50 mg/kg, ip; assay type: organism-based; parameters: dose 50 mg/kg, route intraperitoneal; conditions: in vivo
In short: (§3)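 Peters 4-day suppressive test, P. berghei ANKA: 18-20 g mice infected iv with 2 × 10^6 parasitized red cells day 0; compounds freshly made in 10% DMSO in sterile PBS, given ip from 2 h postinfection and on days 1-3; daily dose 30 mg/kg or 50 mg/kg; deaths recorded.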

Mus musculus [17] = test: Toxicity in ip dosed Swiss mouse assessed as mortality at 30 mg/kg, ip; assay type: organism-based; parameters: dose 30 mg/kg, route intraperitoneal; conditions: in vivo; in short: as §3
Plasmodium berghei [18] = test: Antiplasmodial activity against Plasmodium berghei ANKA infected in Swiss mice (Mus musculus) assessed as reduction of parasitaemia at 50 mg/kg, intraperitoneally daily for 4 days; assay type: functional, organism-based; parameters: dose 50 mg/kg
In short: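 Swiss mice (18-20 g) infected intravenously on day 0 with 2 × 10^6 P. berghei ANKA parasitized red cells. Compound was freshly prepared in 10% DMSO in sterile PBS and given ip, first 2 h postinfection, then on days +1-3 (4-day suppressive test). On day +4, parasitemia was counted microscopically on Giemsa-stained tail-blood films.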

NCH89 = test: Antiproliferative activity against human carmustine-resistant NCH-89 cells assessed as BrdU incorporation after 48 hrs; assay type: functional, cell-based; conditions: NCH89, 48 h
In short: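 NCH89 glioblastoma cells were seeded at 7 × 10^3 cells/well in replicate wells for 24 h. Compound was then added at 0.1-100 μM. After 48 h, BrdU was added at 100 μM final, and incorporation was detected with a BrdU labeling/detection kit.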

Nucleic Acid [19] = test: Binding affinity to pUC18 DNA at pH 7.5 by UV-Vis spectrophotometry analysis; assay type: nucleic-acid assay
In short: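 A 10 μM drug solution was titrated at room temperature with linearized pUC18 DNA (50% AT), 0.1-50 μM base pairs final. Buffer was TE (10 mM Tris-HCl, 0.1 mM EDTA) with 5 mM NaCl, ionic strength 12 mM. UV-Vis absorption spectra were recorded at 220-380 nm. Kd = DNA concentration at which half the drug is bound.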

Nucleic Acid [20] = test: Binding affinity to pUC18 DNA at pH 7.5 by spectrofluorimetry analysis; assay type: nucleic-acid assay
In short: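 A 1-10 μM drug solution was titrated at room temperature with linearized pUC18 DNA (50% AT), 0.1-50 μM base pairs final, in TE buffer with 5 mM NaCl (ionic strength 12 mM). Fluorescence used excitation at 320 nm and emission at 340-500 nm, corrected for buffer and instrument response. Kd = DNA concentration giving half-bound drug.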

Nucleic Acid [21] = test: Binding affinity to pUC18 DNA containing 50% AT assessed as maximum melting temperature at 1 uM by spectrophotometry analysis; assay type: nucleic-acid assay
In short: (§4)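 Drug at 1 μM was mixed with DNA at 15 μM base pairs (15:1 bp:drug) in TE with 5 mM NaCl. Absorbance at 260 nm was recorded from 30-97 °C at 0.5 °C/min, with readings every 0.5 °C. Curves were normalized, smoothed and differentiated. Tmmax = derivative peak maximum; Tmint = middle of the integrated area; Tm1/2 = middle of the peak at half height.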

Nucleic Acid [22] = test: Binding affinity to pUC18 DNA containing 50% AT assessed as middle of the peak at half height melting temperature at 1 uM by spectrophotometry analysis; assay type: nucleic-acid assay; in short: as §4
Nucleic Acid [23] = test: Binding affinity to pUC18 DNA containing 50% AT assessed as middle of the integrated surface melting temperature at 1 uM by spectrophotometry analysis; assay type: nucleic-acid assay; in short: as §4
Nucleic Acid [24] = test: Binding affinity to polydAdT DNA containing 100% AT assessed as maximum melting temperature at 1 uM by spectrophotometry analysis; assay type: nucleic-acid assay; in short: as §4
Nucleic Acid [25] = test: Binding affinity to polydAdT DNA containing 100% AT assessed as middle of the peak at half height melting temperature at 1 uM by spectrophotometry analysis; assay type: nucleic-acid assay; in short: as §4
Nucleic Acid [26] = test: Binding affinity to polydAdT DNA containing 100% AT assessed as middle of the integrated surface melting temperature at 1 uM by spectrophotometry analysis; assay type: nucleic-acid assay; in short: as §4
Plasmodium berghei [27] = test: Antiplasmodial activity against Plasmodium berghei ANKA infected in Swiss mice (Mus musculus) assessed as reduction of parasitaemia at 10 mg/kg, intraperitoneal every day for 4 days; assay type: functional; conditions: ip, 96 h

| Compound | IC50 (Plasmodium falciparum [1]) | IC90 (Plasmodium falciparum [1]) | IC50 (Plasmodium falciparum [2]) | IC90 (Plasmodium falciparum [2]) | IC50 (Plasmodium falciparum [3]) | IC90 (Plasmodium falciparum [3]) | IC50 (Plasmodium falciparum [4]) | IC90 (Plasmodium falciparum [4]) | IC50 (Plasmodium falciparum [5]) | IC90 (Plasmodium falciparum [5]) | IC50 (Plasmodium falciparum [6]) | IC90 (Plasmodium falciparum [6]) | IC50 (Plasmodium falciparum [7]) | IC90 (Plasmodium falciparum [7]) | IC50 (Plasmodium falciparum [8]) | IC90 (Plasmodium falciparum [8]) | IC50 (Plasmodium falciparum [9]) | IC90 (Plasmodium falciparum [9]) | IC90 (Plasmodium falciparum [10]) | IC90 (Plasmodium falciparum [11]) | other results |
| --- | --- | --- | --- | --- | --- | --- | --- | --- | --- | --- | --- | --- | --- | --- | --- | --- | --- | --- | --- | --- | --- |
| CCNCc1cc(Nc2ccnc3cc(Cl)ccc23)ccc1O [DESETHYL AMODIAQUINE] | 19.5 nM | 31.4 nM | 17.5 nM | 37 nM | 26.4 nM | 41.4 nM | 77.5 nM | 113 nM | 86.1 nM | 125 nM | 72.8 nM | 106 nM | 100 nM | 143 nM | 79.1 nM | 130 nM | 146 nM | 202 nM | 144 nM | 220 nM | IC50 (Plasmodium falciparum [10]): 91.2 nM; IC50 (Plasmodium falciparum [11]): 160 nM; IC50 (Plasmodium falciparum [12]): 318 nM; IC90 (Plasmodium falciparum [12]): 407 nM |
| Clc1ccc2c(NCCNC(CCN3CCCCC3)c3ccccc3)ccnc2c1 (stereo not given) | 9.9 nM | 15.8 nM | 10.9 nM | 16 nM | 8 nM | 12.8 nM | 38.5 nM | 68.4 nM | 43.9 nM | 73.5 nM | 41.2 nM | 68.9 nM | 46.5 nM | 76.7 nM | 44.2 nM | 73.1 nM | 44 nM | 74.6 nM | 105 nM | 205 nM | IC50 (Plasmodium falciparum [13]): 8.7 nM; IC50 (Plasmodium falciparum [14]): 32.6 nM; IC50 (Plasmodium falciparum [15]): 23.9 nM; IC50 (Plasmodium falciparum [10]): 58.1 nM; IC50 (Plasmodium falciparum [11]): 76 nM; IC50 (Plasmodium falciparum [12]): 135 nM; IC90 (Plasmodium falciparum [12]): 296 nM; IC50 (MRC5): 8000 nM; Activity (Mus musculus [16]): Toxic; Activity (Mus musculus [17]): Toxic; Activity (Plasmodium berghei [18]): Active; IC50 (NCH89): 5600 nM; Kd (Nucleic Acid [19]): 1000 nM; Kd (Nucleic Acid [20]): 4000 nM; Tm (Nucleic Acid [21]): 73 °C; Tm (Nucleic Acid [22]): 75 °C; Tm (Nucleic Acid [23]): 74.4 °C; Tm (Nucleic Acid [24]): 46 °C; Tm (Nucleic Acid [25]): 46.5 °C; Tm (Nucleic Acid [26]): 46.4 °C |
| CCN(CC)CCCC(C)Nc1ccnc2cc(Cl)ccc12 (stereo not given) [CHLOROQUINE] | – | – | – | 44.4 nM | – | 59.2 nM | – | 316 nM | – | 418 nM | – | 483 nM | – | 614 nM | – | 686 nM | – | 693 nM | 912 nM | 1130 nM | IC50 (MRC5): 64000 nM; inhibition in vivo at 10 mg/kg (Plasmodium berghei [27]): 98.9%; IC50 (NCH89): 41200 nM; Kd (Nucleic Acid [19]): 7500 nM; Kd (Nucleic Acid [20]): 9000 nM; Tm (Nucleic Acid [21]): 73.2 °C; Tm (Nucleic Acid [22]): 74.7 °C; Tm (Nucleic Acid [23]): 73.7 °C; Tm (Nucleic Acid [24]): 46.9 °C; Tm (Nucleic Acid [25]): 47 °C; Tm (Nucleic Acid [26]): 46.6 °C |
